Test results: ChEMBL document CHEMBL4390675, “Dopamine D4 Receptor-Selective Compounds Reveal Structure-Activity Relationships that Engender Agonist Efficacy” (J Med Chem, 2019)
pEC50, pIC50, pKi: −log10 of the molar value. Activity calls are given as the source filed them. No cut-off for these calls is given here.

Tests used:
D(4) dopamine receptor [1] = biological target: T1, D(4) dopamine receptor (Homo sapiens, UniProt P21917); experiment: Displacement of [3H]N-methylspiperone from human D4.4 receptor expressed in HEK293 cell membranes measured after 60 mins by scintillation counting method
T1 sequence (P21917 whole entry): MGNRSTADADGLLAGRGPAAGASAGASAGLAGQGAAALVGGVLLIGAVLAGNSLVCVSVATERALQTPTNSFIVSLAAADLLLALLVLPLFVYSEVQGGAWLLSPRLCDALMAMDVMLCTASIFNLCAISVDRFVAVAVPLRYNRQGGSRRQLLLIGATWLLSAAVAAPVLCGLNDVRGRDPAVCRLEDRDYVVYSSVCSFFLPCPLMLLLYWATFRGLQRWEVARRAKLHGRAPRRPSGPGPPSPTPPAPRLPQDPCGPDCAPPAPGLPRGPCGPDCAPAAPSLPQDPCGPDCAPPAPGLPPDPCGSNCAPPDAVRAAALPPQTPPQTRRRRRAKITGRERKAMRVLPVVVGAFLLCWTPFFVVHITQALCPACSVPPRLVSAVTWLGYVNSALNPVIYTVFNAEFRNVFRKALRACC
In short: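 Frozen HEK293 membranes stably expressing human D4.4R (30 μg/well) in EBSS-bicarbonate buffer, pH 7.4, were incubated with 0.4 nM [3H]N-methylspiperone and half-log compound dilutions (30% DMSO vehicle) for 60 min at room temperature. Nonspecific binding was defined by 10 μM (+)-butaclamol. Samples were filtered on GF/B filters and counted by scintillation.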

[2] = biological target: T2, D(4) dopamine receptor (Homo sapiens) (UniProt P21917); experiment: Antagonist activity at human D4 receptor expressed in CHOK1 cells assessed as inhibition of dopamine-induced beta-arrestin recruitment measured after 90 mins by luminescence assay relative to control; format: cell-based; parameters: concentration or dose not given beside the values
T2 sequence (whole entry): T1 sequence (P21917 whole entry)

D(4) dopamine receptor [3] = biological target: T1, D(4) dopamine receptor; experiment: Displacement of [3H](R)-(+)-7-OH-DPAT from human D4.4 receptor expressed in HEK293 cell membranes measured after 90 mins by scintillation counting method
In short: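 HEK293 cells stably expressing human D4.4R; membranes used fresh in 50 mM Tris, 10 mM MgCl2, 1 mM EDTA, pH 7.4. 60 μg protein/well with 3 nM [3H]-(R)-(+)-7-OH-DPAT (final), half-log dilutions in 30% DMSO, in triplicate. 90 min at room temperature, then GF/B filtration. Nonspecific binding with 10 μM (+)-butaclamol.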

[4] = biological target: T2, D(4) dopamine receptor (Homo sapiens); experiment: Agonist activity at human D4 receptor expressed in CHOK1 cells assessed as inhibition of forskolin-induced cAMP accumulation measured after 30 mins by Eu-cAMP tracer based TR-FRET assay relative to dopamine; format: functional, cell-based
In short: (§1)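 LANCE Ultra TR-FRET cAMP assay in CHO-K1 cells stably expressing human D2R long isoform or D4R. Cells were plated in HBSS/5 mM HEPES/0.2 μM metabisulfite, then immediately given compound plus forskolin (10 μM final) for 30 min at room temperature. Eu-cAMP tracer and ULight-anti-cAMP were added for 2 h in the dark. Values are % of maximal dopamine signal, nonlinear regression of triplicate runs, n = 3–4.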

D(2) dopamine receptor [5] = biological target: T3, D(2) dopamine receptor (Homo sapiens, UniProt P14416); experiment: Agonist activity at human D2L receptor expressed in CHOK1 cells assessed as inhibition of forskolin-induced cAMP accumulation measured after 30 mins by Eu-cAMP tracer based TR-FRET assay; format: cell-based; in short: as §1
T3 sequence (P14416 whole entry): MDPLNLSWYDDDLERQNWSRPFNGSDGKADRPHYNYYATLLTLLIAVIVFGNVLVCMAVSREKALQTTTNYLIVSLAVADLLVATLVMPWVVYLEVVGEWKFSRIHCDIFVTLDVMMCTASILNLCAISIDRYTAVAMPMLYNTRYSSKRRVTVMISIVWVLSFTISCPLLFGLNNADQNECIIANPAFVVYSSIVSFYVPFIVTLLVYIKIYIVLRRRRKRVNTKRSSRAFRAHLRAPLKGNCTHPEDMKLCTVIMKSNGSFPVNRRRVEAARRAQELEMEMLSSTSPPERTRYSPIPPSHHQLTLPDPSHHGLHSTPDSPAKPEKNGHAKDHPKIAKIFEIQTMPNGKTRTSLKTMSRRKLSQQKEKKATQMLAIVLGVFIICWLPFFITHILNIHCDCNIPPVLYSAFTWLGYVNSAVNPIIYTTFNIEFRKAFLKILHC

D(2) dopamine receptor [6] = biological target: T3, D(2) dopamine receptor; experiment: Agonist activity at human D2L receptor expressed in CHOK1 cells assessed as induction of beta-arrestin recruitment measured after 90 mins by luminescence assay; format: cell-based
In short: (§2)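 PathHunter enzyme-complementation assay in CHO-K1 cells stably expressing human D2R long isoform, D3R or D4R, seeded overnight in Ham's F12/10% FBS. Compounds were diluted in PBS with 0.2 μM sodium metabisulfite and applied at multiple concentrations for 90 min at 37 °C. Detection reagent was added for 45–60 min at room temperature, then luminescence was read. Values are % of maximal dopamine response, from nonlinear regression of triplicate runs, mean ± SEM, n = 3–4.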

[7] = biological target: T2, D(4) dopamine receptor (Homo sapiens); experiment: Antagonist activity at human D4 receptor expressed in CHOK1 cells assessed as suppression of dopamine-induced inhibition of forskolin-stimulated cAMP accumulation measured after 30 mins by Eu-cAMP tracer based TR-FRET assay relative to dopamine; format: functional, cell-based; parameters: concentration or dose not given beside the values
D(3) dopamine receptor [8] = biological target: T4, D(3) dopamine receptor (Homo sapiens, UniProt P35462); experiment: Displacement of [3H](R)-(+)-7-OH-DPAT from human D3 receptor expressed in HEK293 cell membranes measured after 90 mins by scintillation counting method
T4 sequence (P35462 whole entry): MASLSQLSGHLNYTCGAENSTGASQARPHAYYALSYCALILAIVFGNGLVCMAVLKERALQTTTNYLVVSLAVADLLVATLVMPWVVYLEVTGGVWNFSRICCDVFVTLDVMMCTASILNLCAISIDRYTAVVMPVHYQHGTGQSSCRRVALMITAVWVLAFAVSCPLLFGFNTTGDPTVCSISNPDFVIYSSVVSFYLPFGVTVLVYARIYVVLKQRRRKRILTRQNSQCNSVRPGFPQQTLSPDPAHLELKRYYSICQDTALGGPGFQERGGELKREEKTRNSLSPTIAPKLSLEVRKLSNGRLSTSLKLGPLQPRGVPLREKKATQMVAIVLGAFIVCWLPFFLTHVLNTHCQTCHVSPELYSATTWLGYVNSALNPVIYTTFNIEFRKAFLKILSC
In short: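 Fresh HEK293 hD3R membranes (40 μg/well) in 50 mM Tris, 10 mM MgCl2, 1 mM EDTA, pH 7.4 were incubated with 0.5 nM [3H]-(R)-(+)-7-OH-DPAT and half-log compound dilutions in 30% DMSO for 90 min at room temperature. Nonspecific binding was defined with 10 μM (+)-butaclamol. Samples were filtered on PEI-soaked GF/B filters and counted by scintillation.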

D(4) dopamine receptor [9] = biological target: T1, D(4) dopamine receptor; experiment: Antagonist activity at human D4 receptor expressed in CHOK1 cells assessed as suppression of dopamine-induced inhibition of forskolin-stimulated cAMP accumulation measured after 30 mins by Eu-cAMP tracer based TR-FRET assay; format: functional, cell-based
[10] = biological target: D(1A) dopamine receptor (Homo sapiens) (UniProt P21728); experiment: Antagonist activity at D1 receptor (unknown origin) stably expressed in CHOK1 cells assessed as inhibition of dopamine-induced beta-arrestin recruitment measured after 90 mins by luminescence assay; format: cell-based
Chain of D(1A) dopamine receptor (Homo sapiens) (P21728 whole entry): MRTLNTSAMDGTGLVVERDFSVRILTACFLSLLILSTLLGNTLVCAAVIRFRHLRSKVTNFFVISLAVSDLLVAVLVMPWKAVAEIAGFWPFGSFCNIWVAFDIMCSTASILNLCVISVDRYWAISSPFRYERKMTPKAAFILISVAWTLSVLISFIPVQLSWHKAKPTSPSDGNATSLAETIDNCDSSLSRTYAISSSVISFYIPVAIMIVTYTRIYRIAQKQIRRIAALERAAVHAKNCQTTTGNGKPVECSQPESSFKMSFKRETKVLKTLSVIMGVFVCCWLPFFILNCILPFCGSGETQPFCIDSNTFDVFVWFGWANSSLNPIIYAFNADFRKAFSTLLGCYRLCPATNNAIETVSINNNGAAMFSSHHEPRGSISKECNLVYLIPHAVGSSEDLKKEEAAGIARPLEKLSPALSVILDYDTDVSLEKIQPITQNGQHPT

D(3) dopamine receptor [11] = biological target: T4, D(3) dopamine receptor; experiment: Agonist activity at human D3 receptor expressed in CHOK1 cells assessed as induction of beta-arrestin recruitment measured after 90 mins by luminescence assay; format: cell-based; in short: as §2
[12] = biological target: D(1A) dopamine receptor (Homo sapiens) (UniProt P21728); experiment: Agonist activity at D1 receptor (unknown origin) stably expressed in CHOK1 cells assessed as induction of beta-arrestin recruitment measured after 90 mins by luminescence assay; format: cell-based
[13] = biological target: D(1B) dopamine receptor (Homo sapiens) (UniProt P21918); experiment: Agonist activity at D5 receptor (unknown origin) stably expressed in CHOK1 cells assessed as induction of beta-arrestin recruitment measured after 90 mins by luminescence assay; format: cell-based
Chain of D(1B) dopamine receptor (Homo sapiens) (P21918 whole entry): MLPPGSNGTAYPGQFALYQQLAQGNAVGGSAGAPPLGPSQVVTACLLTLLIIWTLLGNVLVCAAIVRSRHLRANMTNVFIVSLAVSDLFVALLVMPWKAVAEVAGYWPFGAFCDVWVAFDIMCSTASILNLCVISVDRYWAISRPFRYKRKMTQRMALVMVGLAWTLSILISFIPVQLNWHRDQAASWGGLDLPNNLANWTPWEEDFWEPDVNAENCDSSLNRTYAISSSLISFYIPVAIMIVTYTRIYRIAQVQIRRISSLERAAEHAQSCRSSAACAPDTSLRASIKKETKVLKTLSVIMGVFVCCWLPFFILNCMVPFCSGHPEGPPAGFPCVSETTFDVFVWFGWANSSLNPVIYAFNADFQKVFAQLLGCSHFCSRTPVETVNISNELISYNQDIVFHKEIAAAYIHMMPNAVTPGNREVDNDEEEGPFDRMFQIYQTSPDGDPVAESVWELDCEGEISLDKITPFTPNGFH

D(4) dopamine receptor [14] = biological target: T1, D(4) dopamine receptor; experiment: Antagonist activity at human D4 receptor expressed in CHOK1 cells assessed as inhibition of dopamine-induced beta-arrestin recruitment measured after 90 mins by luminescence assay; format: cell-based; conditions: read-out: IC50
[15] = biological target: T2, D(4) dopamine receptor (Homo sapiens); experiment: Agonist activity at human D4 receptor expressed in CHOK1 cells assessed as induction of beta-arrestin recruitment measured after 90 mins by luminescence assay relative to control; format: cell-based; in short: as §2
D(3) dopamine receptor [16] = biological target: T4, D(3) dopamine receptor; experiment: Antagonist activity at human D3 receptor expressed in CHOK1 cells assessed as inhibition of dopamine-induced beta-arrestin recruitment measured after 90 mins by luminescence assay; format: cell-based; conditions: for pIC50: read-out: IC50
In short: (§3)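 Antagonist-mode PathHunter β-arrestin assay in CHO-K1 cells stably expressing human D2R long isoform or D3R, seeded overnight. Compound dilutions in PBS with 0.2 μM metabisulfite were co-incubated with an EC80 dopamine concentration for 90 min at 37 °C. Detection reagent was added for 45–60 min at room temperature, then luminescence was read. Values are % of dopamine EC80 response, from nonlinear regression of triplicate runs, n = 3–4.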

D(4) dopamine receptor [17] = biological target: T1, D(4) dopamine receptor; experiment: Agonist activity at human D4 receptor expressed in CHOK1 cells assessed as induction of beta-arrestin recruitment measured after 90 mins by luminescence assay; format: cell-based; conditions: for pEC50: read-out: EC50; in short: as §2
D(2) dopamine receptor [18] = biological target: T3, D(2) dopamine receptor; experiment: Antagonist activity at human D2L receptor expressed in CHOK1 cells assessed as inhibition of dopamine-induced beta-arrestin recruitment measured after 90 mins by luminescence assay relative to control; format: cell-based; in short: as §3
D(4) dopamine receptor [19] = biological target: T1, D(4) dopamine receptor; experiment: Agonist activity at human D4 receptor expressed in CHOK1 cells assessed as inhibition of forskolin-induced cAMP accumulation measured after 30 mins by Eu-cAMP tracer based TR-FRET assay; format: functional, cell-based; conditions: for pEC50: read-out: EC50; in short: as §1
[20] = biological target: D(1B) dopamine receptor (Homo sapiens) (UniProt P21918); experiment: Antagonist activity at D5 receptor (unknown origin) stably expressed in CHOK1 cells assessed as inhibition of dopamine-induced beta-arrestin recruitment measured after 90 mins by luminescence assay; format: cell-based
D(3) dopamine receptor [21] = biological target: T4, D(3) dopamine receptor; experiment: Displacement of [3H]N-methylspiperone from human D3 receptor expressed in HEK293 cell membranes measured after 60 mins by scintillation counting method
In short: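 HEK293 cells stably expressing human D3R; membranes in EBSS buffer pH 7.4, stored at −80 °C. 20 μg protein/well with 0.4 nM [3H]N-methylspiperone (final), half-log dilutions in 30% DMSO, in triplicate. 60 min at room temperature, then GF/B filtration. Nonspecific binding with 10 μM (+)-butaclamol.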

D(2) dopamine receptor [22] = biological target: T3, D(2) dopamine receptor; experiment: Antagonist activity at human D2L receptor expressed in CHOK1 cells assessed as suppression of dopamine-induced inhibition of forskolin-stimulated cAMP accumulation measured after 30 mins by Eu-cAMP tracer based TR-FRET assay relative to dopamine; format: cell-based; conditions: 0.5 h

| EC50 (D(4) dopamine receptor [17]) | SMILES | pKi (D(4) dopamine receptor [1]) | inhibition [2] [%] | pKi (D(4) dopamine receptor [3]) | Emax [4] [%] | EC50 (D(2) dopamine receptor [5]) | EC50 (D(2) dopamine receptor [6]) | inhibition [7] [%] | pKi (D(3) dopamine receptor [8]) | pIC50 (D(4) dopamine receptor [9]) | inhibition [10] | Activity [12] | Activity [13] | pIC50 (D(4) dopamine receptor [14]) | INH (D(2) dopamine receptor [18]) [%] | pEC50 (D(4) dopamine receptor [19]) | pKi (D(3) dopamine receptor [21]) | EC50 (D(3) dopamine receptor [11]) | IC50 (D(3) dopamine receptor [16]) | inhibition (INH) (D(2) dopamine receptor [22]) [%] | further results |
| --- | --- | --- | --- | --- | --- | --- | --- | --- | --- | --- | --- | --- | --- | --- | --- | --- | --- | --- | --- | --- | --- |
| – | Cc1cccc(NC(=O)CN2CCC(c3ccccn3)CC2)c1 | 7.27 | 81.7 | 8.40 | 61.9 | Not Active | Not Active | 53.8 | 6.78 | 7.16 | inactive | inactive | inactive | 6.72 | 94.8 | 8.57 | 5.77 | – | – | – | pEC50 (D(3) dopamine receptor [11]; read-out: EC50): < 4.00; Emax [15]: 22.5%; pIC50 (D(3) dopamine receptor [16]): < 4.00; pEC50 (D(4) dopamine receptor [17]): 6.33; inhibition [20]: inactive |
| – | Cc1cccc(NC(=O)CN2CCN(c3cccc4ccccc34)CC2)c1 | 7.55 | 96.7 | 8.78 | 27.8 | Not Active | Not Active | 73.8 | 5.90 | 5.60 | – | – | – | 5.37 | 100 | 6.96 | 4.94 | Not Active | Not Active | 100 | Emax [15]: 16.4%; pEC50 (D(4) dopamine receptor [17]): 5.04 |
| Not Active | Cc1cccc(NC(=O)CCN2CCN(c3ncccn3)CC2)c1 | 6.28 | – | 7.48 | – | Not Active | Not Active | – | 5.03 | 5.67 | inactive | inactive | inactive | 6.37 | 94.6 | 6.25 | 5.34 | Not Active | – | – | pIC50 (D(3) dopamine receptor [16]): < 4.30; inhibition [20]: inactive |
| Not Active | Cc1cccc(NC(=O)CN2CCC(c3ccc(Cl)cc3)CC2)c1 | – | – | – | – | Not Active | Not Active | – | – | – | – | – | – | – | 100 | – | 4.58 | Not Active | Not Active | 97.5 | EC50 (D(4) dopamine receptor [19]): Not Active |

| SMILES | EC50 (D(4) dopamine receptor [17]) | pKi (D(4) dopamine receptor [1]) | inhibition [2] [%] | pKi (D(4) dopamine receptor [3]) | Emax [4] [%] | EC50 (D(2) dopamine receptor [5]) | EC50 (D(2) dopamine receptor [6]) | inhibition [7] [%] | pKi (D(3) dopamine receptor [8]) | pIC50 (D(4) dopamine receptor [9]) | inhibition [10] | Activity [12] | Activity [13] | pIC50 (D(4) dopamine receptor [14]) | INH (D(2) dopamine receptor [18]) [%] | pEC50 (D(4) dopamine receptor [19]) | pKi (D(3) dopamine receptor [21]) | EC50 (D(3) dopamine receptor [11]) | IC50 (D(3) dopamine receptor [16]) | inhibition (INH) (D(2) dopamine receptor [22]) [%] | further results |
| --- | --- | --- | --- | --- | --- | --- | --- | --- | --- | --- | --- | --- | --- | --- | --- | --- | --- | --- | --- | --- | --- |
| Cc1ccc(C2CCN(CC(=O)Nc3cccc(C)c3)CC2)nc1 | Not Active | 7.38 | – | 8.16 | – | Not Active | Not Active | – | < 5.00 | 6.34 | – | – | – | 6.40 | 100 | – | < 4.30 | Not Active | Not Active | 100 | EC50 (D(4) dopamine receptor [19]): Not Active |
